Source: ChEMBL document CHEMBL2406928, “Discovery of novel insulin-like growth factor-1 receptor inhibitors with unique time-dependent binding kinetics” (ACS Med Chem Lett, 2013)
Values belong to the compound of their own block, whether it stands above or below them. Activity calls are given as the source filed them. No cut-off for these calls is given here.

Assays:
[1] = Tmax in CD1 mouse at 5 mg/kg, po; type: ADME, organism-based; set-up: dose 5 mg/kg, route oral; settings: in vivo
[2] = Plasma concentration in CD1 mouse at 5 mg/kg, po measured at 8 hrs; type: ADME, organism-based; set-up: dose 5 mg/kg, route oral
[3] = (§1) Antitumor activity against human GEO cells xenografted in nu/nu CD1 mouse assessed as tumor growth inhibition administered as intermittent dosing regimen relative to vehicle-treated control; type: functional
[4] = Antitumor activity against human GEO cells xenografted in nu/nu CD1 mouse assessed as tumor growth inhibition at 5 mg/kg, po qd administered for 14 days measured twice per week relative to vehicle-treated control; type: functional; settings: 336 h, read-out: TGI
Summary of the method: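 GEO human colon cancer xenografts in mice; oral dosing at 5 mg/kg once daily, days 1–14. Tumor volumes expressed as mean percentage of initial volume ± SE; TGI calculated relative to vehicle-treated group.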

[5] = Oral bioavailability in CD1 mouse at 5 mg/kg; type: ADME, organism-based; settings: plasma
[6] = Volume of distribution at steady state in CD1 mouse at 0.5 mg/kg, iv; type: ADME, organism-based; set-up: dose 0.5 mg/kg, route intravenous; settings: in vivo, read-out: Vdss
[7] = Cmax in CD1 mouse at 5 mg/kg, po; type: ADME, organism-based; set-up: dose 5 mg/kg, route oral; settings: in vivo
[8] = Clearance in CD1 mouse at 0.5 mg/kg, iv; type: ADME, organism-based; set-up: dose 0.5 mg/kg, route intravenous; settings: in vivo
[9] = Plasma concentration in CD1 mouse at 5 mg/kg, po measured at 24 hrs; type: ADME, organism-based; set-up: dose 5 mg/kg, route oral
Mus musculus [10] = assay: In vivo inhibition of IR phosphorylation in human GEO cells xenografted in nu/nu CD1 mouse at 2 mg/kg, po measured up to 48 hrs relative to control; type: functional
Summary of the method: (§2)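 Single oral dose of 2 mg/kg to mice bearing GEO colon cancer xenografts (IGF-1R/IGF-II autocrine loop). Phosphorylation of IGF-1R and of IR in tumors followed over time up to 48 h after dosing, expressed as inhibition versus control.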

[11] = Cmax in CD1 mouse at 2.5 mg/kg, po; type: ADME, organism-based; set-up: dose 2.5 mg/kg, route oral; settings: in vivo
[12] = Clearance in CD1 mouse at 5 mg/kg, iv; type: ADME, organism-based; set-up: dose 5 mg/kg, route intravenous; settings: in vivo
GEO = assay: as §1; type: functional
[13] = Plasma concentration in CD1 mouse at 2.5 mg/kg, po measured at 24 hrs; type: ADME, organism-based; set-up: dose 2.5 mg/kg, route oral
Mus musculus [14] = assay: In vivo inhibition of IGF-1R phosphorylation in human GEO cells xenografted in nu/nu CD1 mouse at 2 mg/kg, po measured up to 48 hrs relative to control; type: functional; summary of the method: as §2
[15] = Oral bioavailability in CD1 mouse at 2.5 mg/kg; type: ADME, organism-based; settings: plasma
[16] = Aqueous solubility of the compound; type: physicochemical; settings: buffer
[17] = Plasma concentration in CD1 mouse at 2.5 mg/kg, po measured at 8 hrs; type: ADME, organism-based; set-up: dose 2.5 mg/kg, route oral
[18] = Volume of distribution at steady state in CD1 mouse at 5 mg/kg, iv; type: ADME, organism-based; set-up: dose 5 mg/kg, route intravenous; settings: in vivo, read-out: Vdss
[19] = Tmax in CD1 mouse at 2.5 mg/kg, po; type: ADME, organism-based; set-up: dose 2.5 mg/kg, route oral; settings: in vivo
[20] = Antitumor activity against human GEO cells xenografted in nu/nu CD1 mouse assessed as tumor growth inhibition at 2 mg/kg, po q7d administered for 14 days measured twice per week relative to vehicle-treated control; settings: 336 h, read-out: TGI
[21] = target: Insulin-like growth factor 1 receptor (Homo sapiens) (UniProt P08069)
Chain of Insulin-like growth factor 1 receptor (Homo sapiens) (P08069 31-736 limits assumed): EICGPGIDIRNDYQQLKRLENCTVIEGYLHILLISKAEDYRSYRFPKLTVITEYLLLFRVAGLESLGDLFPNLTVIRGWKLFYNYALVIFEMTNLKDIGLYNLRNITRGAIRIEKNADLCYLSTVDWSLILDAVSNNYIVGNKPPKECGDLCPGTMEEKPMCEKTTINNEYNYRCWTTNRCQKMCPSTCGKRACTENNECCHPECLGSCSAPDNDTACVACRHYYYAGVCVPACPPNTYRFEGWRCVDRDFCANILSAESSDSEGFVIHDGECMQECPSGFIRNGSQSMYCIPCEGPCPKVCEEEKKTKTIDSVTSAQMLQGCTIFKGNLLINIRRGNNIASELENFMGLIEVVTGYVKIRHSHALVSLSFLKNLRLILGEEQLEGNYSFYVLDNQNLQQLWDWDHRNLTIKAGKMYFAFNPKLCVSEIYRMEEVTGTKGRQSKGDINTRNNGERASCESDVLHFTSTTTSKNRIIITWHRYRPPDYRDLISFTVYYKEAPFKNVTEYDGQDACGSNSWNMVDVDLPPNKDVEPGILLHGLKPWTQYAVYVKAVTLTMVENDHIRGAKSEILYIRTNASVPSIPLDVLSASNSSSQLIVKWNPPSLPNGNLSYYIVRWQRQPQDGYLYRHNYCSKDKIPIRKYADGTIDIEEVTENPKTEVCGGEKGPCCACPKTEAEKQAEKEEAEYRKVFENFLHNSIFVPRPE
Chain of Insulin-like growth factor 1 receptor (Homo sapiens) (P08069 741-1367 limits assumed): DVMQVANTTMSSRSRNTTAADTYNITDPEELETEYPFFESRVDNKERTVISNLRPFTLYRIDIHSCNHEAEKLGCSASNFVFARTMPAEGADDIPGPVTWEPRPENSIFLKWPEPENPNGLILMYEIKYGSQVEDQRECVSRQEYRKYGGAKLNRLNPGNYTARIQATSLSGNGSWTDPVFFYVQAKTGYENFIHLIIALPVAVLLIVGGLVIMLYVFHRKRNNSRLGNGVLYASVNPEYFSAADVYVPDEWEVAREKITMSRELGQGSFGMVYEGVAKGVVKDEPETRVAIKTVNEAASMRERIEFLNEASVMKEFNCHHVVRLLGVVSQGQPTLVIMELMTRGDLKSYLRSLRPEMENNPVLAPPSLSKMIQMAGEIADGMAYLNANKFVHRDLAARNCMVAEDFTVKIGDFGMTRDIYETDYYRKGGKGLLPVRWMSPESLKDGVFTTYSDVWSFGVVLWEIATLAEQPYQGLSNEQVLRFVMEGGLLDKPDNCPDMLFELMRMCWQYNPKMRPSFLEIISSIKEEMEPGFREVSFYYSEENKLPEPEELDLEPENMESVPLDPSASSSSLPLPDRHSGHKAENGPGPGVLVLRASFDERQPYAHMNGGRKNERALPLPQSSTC

Tmax [1]: 30 min | concentration at 8 h [2]: 280 nM | bioavailability [5]: 74% | Vd [6]: 2.4 L/kg | Cmax [7]: 3200 nM | clearance [8]: 17 mL/min/kg | concentration at 24 h [9]: < 30 nM
SMILES: COc1cc(-c2ccccc2)nc2cc(-c3nc([C@H]4C[C@@](C)(O)C4)n4ccnc(N)c34)ccc12
TGI [3]: <50% | inhibition in vivo at 5 mg/kg [4]: 64%

Cmax [11]: 2200 nM | clearance [12]: 5 mL/min/kg | concentration at 24 h [13]: < 30 nM | bioavailability [15]: 63% | solubility [16]: soluble | concentration at 8 h [17]: 320 nM | Vd [18]: 1.5 L/kg | Tmax [19]: 30 min
SMILES: CCOc1cc(-c2ccccc2)nc2cc(-c3nc([C@H]4C[C@@](C)(O)C4)n4ccnc(N)c34)ccc12
inhibition in vivo at 2 mg/kg (Mus musculus [10]): 80% | TGI (GEO): Active | inhibition in vivo at 2 mg/kg (Mus musculus [14]): 80% | inhibition in vivo at 2 mg/kg [20]: 66%

T1/2 [21]: 12 min
SMILES: C[C@]1(O)C[C@@H](c2nc(-c3ccc4ccc(-c5ccccc5)nc4c3)c3c(N)nccn32)C1
